# Most compounds without a hit are left out; they make up all but 6.8% or so of the library.
# PHOSPHO1 inh: PubChem AID 1565; recombinant PHOSPHO1, absorbance phosphatase assay; Phosphoethanolamine/phosphocholine phosphatase (Homo sapiens), Q8TCT1; inhibition, % at 13.3 µM; 1.1% of 290,000 active; in the data active = inhibition above about 60%
# Target sequence (Q8TCT1 whole entry, looked up): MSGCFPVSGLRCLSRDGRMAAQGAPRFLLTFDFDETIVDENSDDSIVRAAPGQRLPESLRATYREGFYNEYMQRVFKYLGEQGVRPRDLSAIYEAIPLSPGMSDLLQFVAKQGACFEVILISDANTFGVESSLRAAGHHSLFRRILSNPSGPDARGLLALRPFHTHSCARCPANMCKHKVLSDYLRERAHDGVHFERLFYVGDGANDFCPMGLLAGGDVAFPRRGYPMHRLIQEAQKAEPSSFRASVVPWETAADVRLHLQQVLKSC
# core dimer inh: inhibitors of HCV core protein dimerization, primary screen, biochemical, TR-FRET, high-throughput. 0.33% of 300,000 active. inhibition, % at 5 µM. TR-FRET GST/Flag-core106 dimerization, 1536-well. AID 1899, 2009;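 active = inhibition above the mean of all tested compounds plus 3 SD, set per screening campaign, cut at about 45% in these data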
#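 System: GST-tagged and Flag-tagged HCV core protein residues 1-106 / Input: core106 proteins, GST 13.5 nM and Flag 17 nM / Buffer or medium: KF-containing HEPES buffer, pH 7.45, DTT, CHAPS, BSA / Probe or stimulus: Eu-anti-GST and XL665-anti-Flag labelled anti-tag antibodies / Schedule: 4 h, 22.5 °C incubation / Technique: TR-FRET 671 and 617 nm emission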
# AI-2 QS mod: Vibrio harveyi AI-2 quorum sensing modulators, primary screen, JMH597 strain, luminescence/OD600 ratio. 0.4% of 300,000 active. activity change, % at 7.5 µM. Vibrio harveyi JMH597 AI-2 luminescence/OD600 ratio, 9 h; active compounds read low; strain lacks LuxN and CqsS sensors; 0 = neutral-control median. AID 2094, 2009; in the data active = activity change below about -75%, passing the limit was not always enough; inconclusive = no clear call, values can overlap the other calls;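 also: luminescence divided by OD600 gain over 9 h not by final OD600 alone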
# ALR inh: inhibitors of human ALR sulfhydryl oxidase, primary screen, biochemical, H2O2 detection, HRP-luminol luminescence, single point. FAD-linked sulfhydryl oxidase ALR (Homo sapiens), P55789. purified ALR, DTT oxidation. inhibition, % (test concentration not listed). 3.8% of 290,000 active. AID 485317, 2010;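 active = mean replicate inhibition above about 79%, with every replicate also reaching it, limit read from the data; inconclusive = only one of the two criteria met; inactive = mean below limit and not every replicate reaching it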
# Target sequence (P55789 whole entry, looked up): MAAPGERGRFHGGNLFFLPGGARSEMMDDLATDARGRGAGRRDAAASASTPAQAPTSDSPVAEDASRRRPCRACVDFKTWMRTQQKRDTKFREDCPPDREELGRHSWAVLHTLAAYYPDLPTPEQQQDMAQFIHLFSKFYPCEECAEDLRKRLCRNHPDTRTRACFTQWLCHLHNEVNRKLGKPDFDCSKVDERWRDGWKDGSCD
# HSF1 inh: HSF1 inhibitors in luciferase reporter cells, primary screen, cell-based, NIH3T3, luminescence | AID 2098, 2009 | 0.77% of 300,000 active | NIH3T3-HGL HSE-luciferase, MG132-induced, luminescence 8 h; active compounds read low | activity change, negative = inhibition, % at 7.5 µM (by protocol);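 active = more than half of replicate wells show activity change below -50%, luminescence cut by over half; inconclusive = some wells, but at most half, below -50%; inactive = no replicate well below -50%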;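 also: luciferase reports HSF-1 transcriptional activity via heat shock element; 0% = median of DMSO wells and -100% = zero luminescence signal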
# HSF-1 act: HSF-1 activators, primary screen, NIH3T3-HGL cells, MG132 stress, luminescence, single point; NIH3T3-HGL HSF-1 luciferase reporter, 8 h; 100% = twice DMSO control signal; activation, % at 9 µM; AID 504408, 2011; 1.7% of 300,000 active;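 active = mean replicate activation of at least 50% with a set share of replicates each reaching 50%; inconclusive = only one of those two conditions met; inactive = mean below 50% and too few replicates reaching it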;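 also: 0% = median of the neutral control wells and 100% = twice that signal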
# * marks the source's active call; other numbers are inactive results; ? = inconclusive; . = not tested or not shown.
SMILES,PHOSPHO1 inh,core dimer inh,AI-2 QS mod,ALR inh,HSF1 inh,HSF-1 act
O=C(O)c1cccc(-c2ccc(/C=c3/sc4nc5ccccc5n4c3=O)o2)c1,85*,5,25,.,-3,-15
Cc1cc(=O)oc2cc(OCC(=O)N3CCCC3)c(Cl)cc12,.,.,.,0,.,.
O=C(NNc1nc2cc3c(cc2s1)OCO3)c1cccc(F)c1,-11,0,-88*,3,8,10
O=C(CN1C(=O)S/C(=C\C=C\c2ccccc2)C1=O)Nc1ccc(C(=O)O)cc1,33,9,15,98*,11,-2
CCOC(=O)c1c(NC(=O)COC(=O)c2cnccn2)sc(C(=O)NC)c1C,.,-2,.,-1,1,4
O=C(O)CSc1nnc(-c2ccncc2)n1-c1ccc(Cl)cc1,28,-3,27,-18,-1,7
CCCCOC(=O)N/N=C/C=C/c1ccccc1,4,-10,14,-4,-1,9
Cc1ccc2nc(NC(=O)CSCC(=O)OCC(=O)c3ccc(Br)cc3)sc2c1,7,5,23,0,-66*,-73
CCOc1ccc(/C=C/C(=O)N(C)CC(=O)Nc2cccc(F)c2)cc1OCC,.,0,12,-25,3,17
COc1ccc(S(=O)(=O)N2CCCC(C(=O)NCc3ccco3)C2)cc1OC (configuration not stated),11,-4,30,3,4,5
COc1ccc2nc(C)cc(Nc3ccc(N4CCN(C)CC4)cc3)c2c1,29,2,30,96*,39,40
CCCOc1ccc(Cn2c(=O)oc3ccc(C)cc32)cc1,28,1,6,-4,22,29
O=C(c1ccc(Cl)c(S(=O)(=O)N2CCCCC2)c1)N1CCN(Cc2ccccc2)CC1,-26,8,26,.,-1,14
Cc1ccc(NC(NC(=O)c2cccs2)C(Cl)(Cl)Cl)cc1 (configuration not stated),34,2,13,98*,-7,-5
O=c1c2ccccc2nnn1CSc1ccc2c(c1)OCCO2,-31,1,16,34,49,76*
COCCN(CCOC)S(=O)(=O)c1ccc(C(=O)Nc2nc(C)c(C(C)=O)s2)cc1,18,0,15,100*,-3,1
Nc1nc(SCC(=O)N2N=C3/C(=C/c4ccco4)CCCC3C2c2ccco2)n[nH]1 (configuration not stated),45,52*,27,5,-6,-8
Clc1ccc(CN2C3=NCCCN3c3ccccc32)c(Cl)c1,42,5,30,-9,-9,13
O=C(OCC(=O)N1CCc2ccccc2C1)c1cccs1,65*,-2,31,-13,55,80*
NNC(=O)CCn1c2ccccc2c2ccccc21,29,-1,8,-6,4,1
COc1ccc(NS(=O)(=O)c2cc3c(cc2C)N(C)CCO3)c(OC)c1,23,-5,15,23,3,12
Cn1c(N)c(C(=O)CSc2nc3ccccc3[nH]2)c(=O)n(C)c1=O,28,-1,31,13,1,-5
CCN(CC)c1ccc(Nc2cc3n(c(=O)n2)CCc2cc(OC)c(OC)cc2-3)cc1,33,-5,10,100*,-2,-10
Cc1cc(C)c(S(=O)(=O)/N=C2\C=C(Nc3ccc(C(=O)O)cc3)C(=O)c3ccccc32)c(C)c1,28,-1,38,.,-87*,-88
CCOc1ccc2nc(NC(=O)CS(=O)(=O)c3ccc(C)cc3)sc2c1,2,5,13,81*,-1,8
SMILES,PHOSPHO1 inh,core dimer inh,AI-2 QS mod,ALR inh,HSF1 inh,HSF-1 act
CC(C)NS(=O)(=O)c1ccc(NC(=O)NC2CCCCC2)cc1,-7,-3,0,3,-10,14
Cc1cc(C(=O)N/N=C/c2cc(Br)c(Br)o2)n[nH]1,36,-10,4,.,1,-4
S=C(NCCCN1CCOCC1)N1CCN(c2ccccc2)CC1,14,-3,19,98*,3,22
Cc1cc2cc(CNS(=O)(=O)c3ccccc3)ccc2n1C,10,-18,40,96*,-11,-11
CCC1=NN2C(=N)/C(=C\c3ccc(SCc4ccco4)o3)C(=O)N=C2S1,83*,14,33,?,-2,9
CC(=O)OCC(=O)N1N=C(c2ccc3ccccc3c2)CC1c1ccccc1 (configuration not stated),-4,16,26,-16,27,53*
COc1ccc(C)cc1NC(=O)C1CCCN(S(=O)(=O)c2cnc[nH]2)C1 (configuration not stated),3,-5,-4,46,-2,0
CCCCC(=O)Nc1ccc2c(c1)oc1ccccc12,-7,5,22,1,28,37
C=CC(=O)N(CCC)C(c1ccccc1)c1ccccc1OC (configuration not stated),.,-6,0,-4,-1,11
CCOc1ccc(CSC(=N)N)cc1[N+](=O)[O-],-2,-2,13,98*,-10,-8
Brc1ccc(-c2nnc(-c3ccco3)o2)cc1,6,8,1,3,43,63*
Oc1ccc(/C=N/N2CCOCC2)c(O)c1O,-10,-5,25,98*,-8,-1
O=C(CN1C(=O)NC2(CCCC2)C1=O)OCc1cc(=O)n2cc(Br)ccc2n1,-1,19,42,-9,7,-9
CCn1c(SCC(=O)OCc2ccccc2)nc2c1c(=O)n(C)c(=O)n2C,6,-2,8,99*,5,9
CCc1ccc(NCc2ccc(OC)c(Cn3ccnc3)c2)cc1,18,-9,-32,81*,-3,-11
O=C(Nc1cccc(NC(=O)c2ccc(Cl)cc2)n1)c1ccc(Cl)cc1,14,6,7,-2,-5,-8
O=C(Nc1ccc(Cl)c(Cl)c1)C1C2C=CC3(O2)C1C(=O)N(CCN1CCCCC1)C3C(=O)NC1CCCCC1 (configuration not stated),28,-4,9,-5,-3,10
CSc1ccccc1C(=O)Nc1cccc(N(C)S(C)(=O)=O)c1,2,-16,5,-2,1,0
